The nature of data set [1]: folding enthalpy; higher = less favourable; fluorescence melt of hairpins on a sequencing array, two-state fit. Conditions: sodium 0.088 M. The essentials:
(§1)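 Cy3 signals were normalised both to pre-quench Cy3 and to control constructs. They came from library hairpins carrying annealed Cy3 and quencher oligos on a sequenced MiSeq flow cell, imaged in 50 mM Na-HEPES pH 8.0, 25 mM NaCl, in 2.5 °C steps up to 60 °C. Bootstrapped two-state fits gave melting temperature and folding enthalpy, and four replicates were combined by inverse variance. Fitted temperatures were then raised by 9.35 °C to match UV melts.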

Data set [2] is described as follows: melting temperature; fluorescence melt of hairpins on a sequencing array, two-state fit, raised by 9.35 °C to match UV melts. The settings on record: sodium 0.088 M. The essentials:
as §1

Among the data in the array DNA melting data of Ke et al. (doi:10.1101/2024.01.08.574731) are folding enthalpy and Tm values, retold here.

Take GGGAACGGAAACATTCCC (((((.(....).))))): the folding enthalpy in data set [1] was -32.6 kcal/mol. In addition, the Tm in data set [2] came to 39.4 °C.
The corresponding values for GGGAACTCGAAAGAGCCC (((..(((....)))))) are -20.3 kcal/mol and 37.8 °C.
For GGGAAGCGAAAGCTGCCC (((.(((....))).))), the folding enthalpy in data set [1] is -23.2 kcal/mol. Moreover, in data set [2], the Tm came to 65.2 °C.
On to GGGAAGGGAAACCTTCCC (((((((....))))))), for which, in data set [1], the folding enthalpy is -35.5 kcal/mol. The Tm in data set [2] was 65.4 °C.
The corresponding values for GGGAATCGAAAGATCCCC (((.(((....))).))) are -24.9 kcal/mol and 51.5 °C.
For the sequence GGGAATGCGAAAGCACCC (((..(((....)))))), the folding enthalpy in data set [1] is -19.4 kcal/mol. Besides, the Tm in data set [2] came to 42.3 °C.
As to GGGAATGGAAACACTCCC ((((.((....)).)))), the folding enthalpy in data set [1] was -29.3 kcal/mol. In addition, the Tm in data set [2] stood at 36.9 °C.
In the same order, the values of GGGAATGGAAACATCCCC (((.(((....))).))) are -24.7 kcal/mol and 42.2 °C.
GGGACACGAAAGTGACCC (((.(((....))).))): the folding enthalpy in data set [1] was -37.1 kcal/mol. In data set [2], the Tm was 62.9 °C.
The corresponding values for GGGACACGAAAGTGCCCC (((.(((....))).))) are -37.8 kcal/mol and 63.1 °C.
In the same order, the values of GGGACAGGAAACCGTCCC (((((.(....).))))) are -36.2 kcal/mol and 52.8 °C.
In the same order, the values of GGGACAGGAAACTATCCC ((((.((....)).)))) are -29.4 kcal/mol and 35.4 °C.
With GGGACCGAAAGGTCACCC ((((((....)))..))), the folding enthalpy in data set [1] was -12.2 kcal/mol. Further, the Tm in data set [2] came to 56.9 °C.
In the same order, the values of GGGACCGAAAGGTCTCCC ((((((....)))..))) are -11.7 kcal/mol and 51.9 °C.
The corresponding values for GGGACCGAAAGGTTCCCC ((((((....)))..))) are -15.4 kcal/mol and 59.7 °C.
The corresponding values for GGGACCGGAAACGGCCCC (((.(((....))).))) are -37 kcal/mol and 62.5 °C.
GGGACCGGAAACGGTCTC (.(((((....))))).): the folding enthalpy in data set [1] is -13.2 kcal/mol. The Tm in data set [2] amounted to 59.2 °C.
In the same order, the values of GGGACCGGAAACGGTTCC ((.((((....)))).)) are -42.5 kcal/mol and 62.6 °C.
In the same order, the values of GGGACCTCGAAAGAGCCC (((..(((....)))))) are -19.4 kcal/mol and 35.3 °C.
GGGACGGGAAACCATCCC ((((.((....)).)))): the folding enthalpy in data set [1] is -31.6 kcal/mol. The Tm in data set [2] came out at 44.7 °C.
In the same order, the values of GGGACGGGAAACCGCCCC (((.(((....))).))) are -44.1 kcal/mol and 57.3 °C.
For GGGACGGGAAACTGTCCC (((((.(....).))))), in data set [1], the folding enthalpy is -39.8 kcal/mol. Moreover, the Tm in data set [2] came to 57.8 °C.
The corresponding values for GGGACTACGAAAGTACCC (((..(((....)))))) are -19.5 kcal/mol and 36.1 °C.
In the same order, the values of GGGACTCGAAAGAGCCC (((.(((....)))))) are -28.8 kcal/mol and 54.9 °C.
The corresponding values for GGGACTGGAAACAATCCC ((((.((....)).)))) are -27.6 kcal/mol and 37.9 °C.
GGGACTGGAAACGGTTCC ((.((.(....).)).)): the folding enthalpy in data set [1] is -18.9 kcal/mol. In data set [2], the Tm was determined as 42 °C.
On to GGGAGACGAAAGTCGCCC (((.(((....))).))), for which the folding enthalpy in data set [1] was -33 kcal/mol. In addition, the Tm in data set [2] is 66 °C.
The corresponding values for GGGAGCGAAAGCTAACCC ((((((....)))..))) are -16.1 kcal/mol and 45 °C.
In the same order, the values of GGGAGCGAAAGCTTCCCC ((((((....)))..))) are -12.9 kcal/mol and 61 °C.
As for GGGAGCGGAAACGCCCCC (((.(((....))).))), in data set [1], the folding enthalpy is -27.4 kcal/mol. Besides, in data set [2], the Tm stood at 61.4 °C.
The corresponding values for GGGAGCGGAAACGCTCTC (.(((((....))))).) are -14.5 kcal/mol and 58.4 °C.
In the same order, the values of GGGAGGACGAAAGTCCCC (((..(((....)))))) are -11.6 kcal/mol and 53.1 °C.
In the same order, the values of GGGAGTCCGAAAGGACCC (((..(((....)))))) are -14 kcal/mol and 53.6 °C.
As to GGGAGTCGAAAGACGCCC (((.(((....))).))), in data set [1], the folding enthalpy is -30 kcal/mol. In addition, in data set [2], the Tm amounted to 64.3 °C.
The corresponding values for GGGAGTGGAAACGCTCTC (.(((.(....).))).) are -17.8 kcal/mol and 39.7 °C.
The corresponding values for GGGAGTGGAAACGCTTCC ((.((.(....).)).)) are -20.7 kcal/mol and 39 °C.
